Test results taken from ChEMBL document CHEMBL4190170, “Improved Antiviral Activity of a Polyamide Against High-Risk Human Papillomavirus Via N-Terminal Guanidinium Substitution” (Medchemcomm, 2016).
Activity calls are given as the source filed them. No cut-off for these calls is given here.

Tests used:
[1] = Binding affinity to HPV 18 ACATA TTTTGAACAA TTGGC LCR DNA (7559 to 7568 nucleotides) after 4 hrs by DNase I footprinting assay; parameters: species or system human papillomavirus 18
How it was run: (§1)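 Kd values derived from DNase I footprinting of HPV18 LCR DNA, each run at least in triplicate. Sites are read as the polyamide binding block flanked by 5 nt on each side.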

Human papillomavirus [2] = assay: Antiviral activity against HPV 18 infected in mouse 3T3 cells assessed as decrease in viral DNA after 48 hrs by qRT-PCR analysis; assay type: functional, organism-based, human papillomavirus 18; conditions: NIH3T3, 48 h
How it was run: (§2)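 Assays run side by side over a range of polyamide concentrations for two days. Pseudo IC50 and IC90 are the polyamide concentrations that give a 50% or 90% drop in viral DNA.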

[3] = Binding affinity to HPV 18 CTTTGGCGCATATAA GGCGC LCR DNA (7585 to 7594 nucleotides) after 4 hrs by DNase I footprinting assay; parameters: species or system human papillomavirus 18; how it was run: as §1
human papillomavirus 18 [4] = assay: Binding affinity to HPV 18 5'-TAGTCATTTT-3' LCR DNA (7609 to 7618 nucleotides) after 4 hrs by DNase I footprinting assay; how it was run: as §1
Human papillomavirus [5] = assay: Antiviral activity against HPV 31 infected in mouse 3T3 cells assessed as decrease in viral DNA after 48 hrs by qRT-PCR analysis; assay type: functional, organism-based, Human papillomavirus type 31; conditions: NIH3T3, 48 h; how it was run: as §2
human papillomavirus 18 [6] = assay: Binding affinity to HPV 18 CCT GGT ATTAG TCATT TTCCTG TCCAGGT LCR DNA (7619 to 7626 nucleotide) at 5 nM after 4 hrs by DNase I footprinting assay; how it was run: as §1
human papillomavirus 18 [7] = assay: (§3) Binding affinity to HPV 18 CCTGG TATTAGTCAT TTTCC LCR DNA (7606 to 7615 nucleotides) after 4 hrs by DNase I footprinting assay; how it was run: as §1
[8] = as §3; parameters: species or system human papillomavirus 18; how it was run: as §1
Human papillomavirus [9] = assay: Antiviral activity against HPV 16 infected in mouse 3T3 cells assessed as decrease in viral DNA after 48 hrs by qRT-PCR analysis; assay type: functional, organism-based, Human papillomavirus 16; conditions: NIH3T3, 48 h; how it was run: as §2
human papillomavirus 18 [10] = assay: Binding affinity to (7619 nucleotide) of HPV 18 CCT GGT ATTAG TCATT TTCCTG TCCAGGT LCR DNA at 5 nM after 4 hrs by DNase I footprinting assay; how it was run: as §1
human papillomavirus 18 [11] = assay: Binding affinity to HPV 18 CCT GG TATTAGTCATTTTCCTG TCCA G GT LCR DNA (7606 to 7615 nucleotide) at 50 nM after 4 hrs by DNase I footprinting assay; how it was run: as §1

CN(CCCN)CCCNC(=O)CCNC(=O)c1cc(NC(=O)c2cc(NC(=O)c3cc(NC(=O)c4cc(NC(=O)CCNC(=O)c5cc(NC(=O)c6cc(NC(=O)CCCNC(=O)c7cc(NC(=O)c8cc(NC(=O)c9cc(NC(=O)CCNC(=O)c%10cc(NC(=O)c%11cc(NC(=O)c%12nc(N=C(N)N)cn%12C)cn%11C)cn%10C)cn9C)cn8C)cn7C)cn6C)cn5C)cn4C)cn3C)cn2C)cn1C
Kd [1]: 1 nM | IC50 (Human papillomavirus [2]): 200 nM | IC90 (Human papillomavirus [2]): 900 nM | Kd [3]: 2.2 nM | Activity (human papillomavirus 18 [4]): Active | IC50 (Human papillomavirus [5]): 140 nM | IC90 (Human papillomavirus [5]): 800 nM | Activity (human papillomavirus 18 [6]): Active | Activity (human papillomavirus 18 [7]): Active | Kd [8]: 1 nM | IC50 (Human papillomavirus [9]): 100 nM | IC90 (Human papillomavirus [9]): 380 nM

CN(CCCN)CCCNC(=O)CCNC(=O)c1cc(NC(=O)c2cc(NC(=O)c3cc(NC(=O)c4cc(NC(=O)CCNC(=O)c5cc(NC(=O)c6cc(NC(=O)CCCNC(=O)c7cc(NC(=O)c8cc(NC(=O)c9cc(NC(=O)CCNC(=O)c%10cc(NC(=O)c%11cc(NC(=O)c%12nccn%12C)cn%11C)cn%10C)cn9C)cn8C)cn7C)cn6C)cn5C)cn4C)cn3C)cn2C)cn1C
Kd [1]: 0.9 nM | IC50 (Human papillomavirus [2]): 700 nM | IC90 (Human papillomavirus [2]): > 10000 nM | Kd [3]: 2.7 nM | Activity (human papillomavirus 18 [4]): Active | IC50 (Human papillomavirus [5]): 100 nM | IC90 (Human papillomavirus [5]): 1000 nM | Activity (human papillomavirus 18 [7]): Active | Kd [8]: 0.9 nM | IC50 (Human papillomavirus [9]): 100 nM | IC90 (Human papillomavirus [9]): 1100 nM

CN(CCCN)CCCNC(=O)CCNC(=O)c1cc(NC(=O)c2cc(NC(=O)c3cc(NC(=O)CCNC(=O)c4cc(NC(=O)c5cc(NC(=O)c6cc(NC(=O)CCNC(=O)c7cc(NC(=O)c8cc(NC(=O)CCNC(=O)c9cc(NC(=O)c%10cc(NC(=O)CCCNC(=O)c%11cc(NC(=O)c%12cc(NC(=O)c%13cc(NC(=O)CCNC(=O)c%14cc(NC(=O)c%15cc(NC(=O)c%16nccn%16C)cn%15C)cn%14C)cn%13C)cn%12C)cn%11C)cn%10C)cn9C)cn8C)cn7C)n(C)c6)n(C)c5)n(C)c4)n(C)c3)n(C)c2)n(C)c1
IC50 (Human papillomavirus [2]): 56 nM | IC90 (Human papillomavirus [2]): 1500 nM | IC50 (Human papillomavirus [5]): 30 nM | IC90 (Human papillomavirus [5]): 510 nM | IC50 (Human papillomavirus [9]): 36 nM | IC90 (Human papillomavirus [9]): 350 nM

CN(CCCN)CCCNC(=O)CCNC(=O)c1cc(NC(=O)c2cc(NC(=O)c3cc(NC(=O)c4cc(NC(=O)CCNC(=O)c5cc(NC(=O)c6cc(NC(=O)CCCNC(=O)c7cc(NC(=O)c8cc(NC(=O)c9cc(NC(=O)CCNC(=O)c%10cc(NC(=O)c%11cc(NC(=O)c%12nc(N=C(N(C)C)N(C)C)cn%12C)cn%11C)cn%10C)cn9C)cn8C)cn7C)cn6C)cn5C)cn4C)cn3C)cn2C)cn1C
Kd [1]: 1.1 nM | IC50 (Human papillomavirus [2]): 200 nM | IC90 (Human papillomavirus [2]): > 10000 nM | Kd [3]: 3.2 nM | IC50 (Human papillomavirus [5]): 130 nM | IC90 (Human papillomavirus [5]): 900 nM | Activity (human papillomavirus 18 [10]): inactive | Activity (human papillomavirus 18 [11]): Active | Activity (human papillomavirus 18 [7]): Active | Kd [8]: 1.2 nM | IC50 (Human papillomavirus [9]): 300 nM | IC90 (Human papillomavirus [9]): > 10000 nM
